# Laboratory results: ChEMBL document CHEMBL3593206, “SAR Studies of Exosite-Binding Substrate-Selective Inhibitors of A Disintegrin And Metalloprotease 17 (ADAM17) and Application as Selective in Vitro Probes” (J Med Chem, 2015)
# Activity calls are given as the source filed them. The calls are words filed in the database; no cut-off is given here.
# Experiments:
# [1] = biological target: T1, Disintegrin and metalloproteinase domain-containing protein 10 (Homo sapiens) (UniProt O14672); experiment: Inhibition of ADAM10 (unknown origin) at 100 uM preincubated for 30 mins followed by substrate addition measured every 30 mins for 2 hrs by fluorescence assay relative to control
# T1 sequence (whole entry): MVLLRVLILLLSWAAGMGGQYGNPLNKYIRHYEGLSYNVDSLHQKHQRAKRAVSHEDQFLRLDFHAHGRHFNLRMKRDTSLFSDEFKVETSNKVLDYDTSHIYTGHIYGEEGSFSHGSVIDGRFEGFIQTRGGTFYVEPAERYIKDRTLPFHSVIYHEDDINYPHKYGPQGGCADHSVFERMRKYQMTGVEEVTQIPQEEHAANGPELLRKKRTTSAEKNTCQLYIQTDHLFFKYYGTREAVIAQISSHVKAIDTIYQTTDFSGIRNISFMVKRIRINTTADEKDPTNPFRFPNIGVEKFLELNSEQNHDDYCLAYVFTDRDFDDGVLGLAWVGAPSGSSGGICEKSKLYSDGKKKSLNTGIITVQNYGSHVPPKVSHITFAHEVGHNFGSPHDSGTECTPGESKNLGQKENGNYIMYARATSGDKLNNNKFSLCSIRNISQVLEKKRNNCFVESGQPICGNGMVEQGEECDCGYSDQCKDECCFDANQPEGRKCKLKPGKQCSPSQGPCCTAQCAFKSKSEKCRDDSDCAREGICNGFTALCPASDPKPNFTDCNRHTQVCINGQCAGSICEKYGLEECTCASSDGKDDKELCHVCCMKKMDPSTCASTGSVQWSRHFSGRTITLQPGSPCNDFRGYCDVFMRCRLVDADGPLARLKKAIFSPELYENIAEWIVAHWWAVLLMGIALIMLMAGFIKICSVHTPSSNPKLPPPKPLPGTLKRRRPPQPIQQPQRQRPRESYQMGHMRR
# Procedure, shortened: (§1)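 Enzyme at 30 nM (3× solution) in 10 mM Hepes, 0.001% Brij-35, pH 7.5. Inhibitor series of 10 points, 1:3, from 300 μM, preincubated 30 min at RT. Glycosylated substrate added from a 30 μM 3× solution. Fluorescence (ex 360/em 460 nm) read every 30 min for 2 h. Inhibition taken from hydrolysis rates against substrate-only and substrate-plus-enzyme wells.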
# [2] = biological target: T2, Disintegrin and metalloproteinase domain-containing protein 10 (Homo sapiens, UniProt O14672); experiment: Inhibition of ADAM10 (unknown origin) preincubated for 30 mins followed by substrate addition measured every 30 mins for 2 hrs by fluorescence assay; procedure, shortened: as §1
# T2 sequence (O14672 whole entry): T1 sequence (whole entry)
# [3] = biological target: T3, Disintegrin and metalloproteinase domain-containing protein 17 (Homo sapiens, UniProt P78536); experiment: Inhibition of ADAM17 (unknown origin) preincubated for 30 mins followed by substrate addition measured every 30 mins for 2 hrs by fluorescence assay; procedure, shortened: as §1
# T3 sequence (P78536 whole entry, the tested form may be a part): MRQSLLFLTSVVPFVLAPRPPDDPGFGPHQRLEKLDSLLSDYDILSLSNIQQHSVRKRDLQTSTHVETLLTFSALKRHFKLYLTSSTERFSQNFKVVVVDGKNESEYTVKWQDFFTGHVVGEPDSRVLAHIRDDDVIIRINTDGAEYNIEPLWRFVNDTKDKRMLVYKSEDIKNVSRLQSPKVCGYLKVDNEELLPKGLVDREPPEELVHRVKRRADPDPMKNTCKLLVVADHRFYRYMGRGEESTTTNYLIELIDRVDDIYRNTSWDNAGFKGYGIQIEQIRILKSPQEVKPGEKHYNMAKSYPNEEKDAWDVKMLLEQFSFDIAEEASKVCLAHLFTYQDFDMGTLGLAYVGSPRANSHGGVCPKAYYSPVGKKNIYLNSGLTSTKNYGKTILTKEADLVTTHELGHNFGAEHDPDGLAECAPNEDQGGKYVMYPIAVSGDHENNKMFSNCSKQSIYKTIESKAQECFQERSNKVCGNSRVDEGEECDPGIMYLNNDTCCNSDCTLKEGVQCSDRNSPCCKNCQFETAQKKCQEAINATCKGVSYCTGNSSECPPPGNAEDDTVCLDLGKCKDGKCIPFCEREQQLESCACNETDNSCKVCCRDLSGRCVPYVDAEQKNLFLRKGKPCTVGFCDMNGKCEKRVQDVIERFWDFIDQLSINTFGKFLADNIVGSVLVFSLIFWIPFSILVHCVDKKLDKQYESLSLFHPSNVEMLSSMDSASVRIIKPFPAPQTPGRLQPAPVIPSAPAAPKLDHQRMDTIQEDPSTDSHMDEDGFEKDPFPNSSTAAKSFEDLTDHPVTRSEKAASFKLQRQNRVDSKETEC
# [4] = biological target: T4, 72 kDa type IV collagenase (Homo sapiens, UniProt P08253); experiment: Inhibition of MMP2 (unknown origin) using Mca-KLPGL-Dnp-AR as substrate preincubated for 30 mins followed by substrate addition measured after 1 hr by fluorescence assay
# Procedure, shortened: (§2)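 Inhibitor as 10-point 1:3 dilutions from 300 μM, 30 min at RT. Substrate added from a 30 μM 3× solution. Single fluorescence read (ex 324/em 393 nm) after 1 h at RT.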
# Target sequence in this assay (P08253 whole entry): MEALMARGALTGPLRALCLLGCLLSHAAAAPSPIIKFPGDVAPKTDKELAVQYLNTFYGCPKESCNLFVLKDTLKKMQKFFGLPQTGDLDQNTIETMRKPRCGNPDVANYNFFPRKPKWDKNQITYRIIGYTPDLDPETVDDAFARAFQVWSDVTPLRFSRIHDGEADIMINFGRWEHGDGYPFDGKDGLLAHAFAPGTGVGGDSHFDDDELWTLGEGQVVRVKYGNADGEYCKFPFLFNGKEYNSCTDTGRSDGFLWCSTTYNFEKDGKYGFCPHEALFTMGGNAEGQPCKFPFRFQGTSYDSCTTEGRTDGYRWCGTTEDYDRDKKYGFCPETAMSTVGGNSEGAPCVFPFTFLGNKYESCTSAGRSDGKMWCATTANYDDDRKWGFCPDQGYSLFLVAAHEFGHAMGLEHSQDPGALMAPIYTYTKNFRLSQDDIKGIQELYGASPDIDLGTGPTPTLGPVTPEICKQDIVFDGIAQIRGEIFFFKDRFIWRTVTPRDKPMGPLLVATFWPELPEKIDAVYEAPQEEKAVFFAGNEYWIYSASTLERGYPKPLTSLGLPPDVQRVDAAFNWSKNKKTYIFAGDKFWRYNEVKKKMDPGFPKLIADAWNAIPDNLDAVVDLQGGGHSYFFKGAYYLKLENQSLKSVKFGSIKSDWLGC
# Neutrophil collagenase [5] = biological target: T5, Neutrophil collagenase (Homo sapiens, UniProt P22894); experiment: Inhibition of MMP8 (unknown origin) using Mca-KLPGL-Dnp-AR as substrate preincubated for 30 mins followed by substrate addition measured after 1 hr by fluorescence assay; procedure, shortened: as §2
# Target sequence in this assay (P22894 whole entry): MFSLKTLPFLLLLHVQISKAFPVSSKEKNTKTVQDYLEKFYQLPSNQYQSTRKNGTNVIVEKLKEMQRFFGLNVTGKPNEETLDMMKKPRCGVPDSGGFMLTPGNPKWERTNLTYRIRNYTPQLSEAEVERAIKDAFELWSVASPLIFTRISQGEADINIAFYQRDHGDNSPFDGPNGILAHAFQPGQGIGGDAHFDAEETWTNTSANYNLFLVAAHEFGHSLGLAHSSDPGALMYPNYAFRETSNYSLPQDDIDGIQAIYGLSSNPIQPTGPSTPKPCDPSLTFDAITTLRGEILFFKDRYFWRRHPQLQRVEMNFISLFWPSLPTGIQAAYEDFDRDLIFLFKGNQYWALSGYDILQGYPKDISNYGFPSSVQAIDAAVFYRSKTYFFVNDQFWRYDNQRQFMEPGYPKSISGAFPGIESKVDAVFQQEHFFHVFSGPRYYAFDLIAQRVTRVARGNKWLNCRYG
# [6] = biological target: T6, Matrix metalloproteinase-9 (Homo sapiens, UniProt P14780); experiment: Inhibition of MMP9 (unknown origin) using Mca-KLPGL-Dnp-AR as substrate preincubated for 30 mins followed by substrate addition measured after 1 hr by fluorescence assay; procedure, shortened: as §2
# T6 sequence (P14780 whole entry): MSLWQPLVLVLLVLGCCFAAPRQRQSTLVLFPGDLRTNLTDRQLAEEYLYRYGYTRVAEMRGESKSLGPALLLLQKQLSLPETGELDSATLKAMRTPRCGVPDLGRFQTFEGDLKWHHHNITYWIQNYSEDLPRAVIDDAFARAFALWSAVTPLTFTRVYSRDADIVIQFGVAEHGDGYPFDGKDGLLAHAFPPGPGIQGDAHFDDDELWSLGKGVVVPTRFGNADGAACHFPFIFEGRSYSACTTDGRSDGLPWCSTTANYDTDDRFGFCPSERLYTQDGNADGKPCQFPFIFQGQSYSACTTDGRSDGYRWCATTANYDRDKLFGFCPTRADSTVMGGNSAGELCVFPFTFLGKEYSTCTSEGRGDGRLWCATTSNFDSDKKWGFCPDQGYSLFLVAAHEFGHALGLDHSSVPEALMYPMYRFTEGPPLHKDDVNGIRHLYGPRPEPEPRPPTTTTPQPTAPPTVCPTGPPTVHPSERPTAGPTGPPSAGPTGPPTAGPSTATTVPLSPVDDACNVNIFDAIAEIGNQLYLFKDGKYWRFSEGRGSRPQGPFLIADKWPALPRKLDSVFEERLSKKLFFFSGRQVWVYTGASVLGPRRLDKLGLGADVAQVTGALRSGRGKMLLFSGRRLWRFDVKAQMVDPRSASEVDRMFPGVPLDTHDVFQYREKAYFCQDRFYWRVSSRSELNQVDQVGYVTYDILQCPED
# [7] = biological target: Matrix metalloproteinase-14 (Homo sapiens, UniProt P50281); experiment: Inhibition of MMP14 (unknown origin) using Mca-KLPGL-Dnp-AR as substrate preincubated for 30 mins followed by substrate addition measured after 1 hr by fluorescence assay; procedure, shortened: as §2
# [8] = biological target: T4, 72 kDa type IV collagenase; experiment: Inhibition of MMP2 (unknown origin) using Mca-KLPGL-Dnp-AR as substrate at 100 uM preincubated for 30 mins followed by substrate addition measured after 1 hr by fluorescence assay relative to control; procedure, shortened: as §2
# Target sequence in this assay (P08253 110-660 limits assumed): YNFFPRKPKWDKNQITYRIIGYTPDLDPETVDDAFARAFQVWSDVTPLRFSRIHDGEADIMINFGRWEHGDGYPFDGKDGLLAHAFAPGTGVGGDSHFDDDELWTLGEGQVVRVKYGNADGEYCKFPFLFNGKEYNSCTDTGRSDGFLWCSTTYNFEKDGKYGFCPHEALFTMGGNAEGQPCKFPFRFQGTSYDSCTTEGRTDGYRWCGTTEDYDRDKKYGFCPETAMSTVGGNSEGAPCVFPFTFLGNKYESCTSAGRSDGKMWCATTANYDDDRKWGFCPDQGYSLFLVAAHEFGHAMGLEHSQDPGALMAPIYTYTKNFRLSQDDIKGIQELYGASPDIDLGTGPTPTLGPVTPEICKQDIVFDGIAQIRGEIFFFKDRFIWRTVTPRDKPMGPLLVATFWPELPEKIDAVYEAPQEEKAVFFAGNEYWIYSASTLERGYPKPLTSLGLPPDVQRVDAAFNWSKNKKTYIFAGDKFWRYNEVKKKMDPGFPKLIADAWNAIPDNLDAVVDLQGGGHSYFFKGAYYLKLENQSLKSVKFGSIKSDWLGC
# Neutrophil collagenase [9] = biological target: T5, Neutrophil collagenase; experiment: Inhibition of MMP8 (unknown origin) using Mca-KLPGL-Dnp-AR as substrate at 100 uM preincubated for 30 mins followed by substrate addition measured after 1 hr by fluorescence assay relative to control; procedure, shortened: as §2
# Target sequence in this assay (P22894 101-467 limits assumed): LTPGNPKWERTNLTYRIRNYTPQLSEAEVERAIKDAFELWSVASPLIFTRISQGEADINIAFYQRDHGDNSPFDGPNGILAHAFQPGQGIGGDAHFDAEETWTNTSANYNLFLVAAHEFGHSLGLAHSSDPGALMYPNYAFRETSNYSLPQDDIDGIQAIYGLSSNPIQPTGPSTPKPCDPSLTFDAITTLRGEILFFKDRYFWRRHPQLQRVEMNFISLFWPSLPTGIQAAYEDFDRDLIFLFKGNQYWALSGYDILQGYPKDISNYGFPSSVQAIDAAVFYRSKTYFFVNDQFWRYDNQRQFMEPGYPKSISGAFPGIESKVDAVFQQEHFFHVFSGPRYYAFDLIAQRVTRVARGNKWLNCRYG
# [10] = biological target: T6, Matrix metalloproteinase-9; experiment: Inhibition of MMP9 (unknown origin) using Mca-KLPGL-Dnp-AR as substrate at 100 uM preincubated for 30 mins followed by substrate addition measured after 1 hr by fluorescence assay relative to control; procedure, shortened: as §2
# [11] = biological target: T3, Disintegrin and metalloproteinase domain-containing protein 17; experiment: Inhibition of ADAM17 (unknown origin) at 100 uM preincubated for 30 mins followed by substrate addition measured every 30 mins for 2 hrs by fluorescence assay relative to control; procedure, shortened: as §1
# [12] = Cytotoxicity against CHOK1 cells assessed as inhibition of cell viability up to 33 uM after 72 hrs by CellTiter-Glo assay; format: cell-based, Cricetulus griseus; conditions: chinese hamster, cho-k1, 72 h
# A549 = experiment: Cytotoxicity against human A549 cells assessed as inhibition of cell viability up to 33 uM after 72 hrs by CellTiter-Glo assay; format: cell-based; conditions: a549, 72 h
# [13] = biological target: T3, Disintegrin and metalloproteinase domain-containing protein 17; experiment: Inhibition of ADAM17 in human THP1 cells assessed as inhibition of LPS-stimulated TNFalpha cleavage at 25 uM after 1 hr by AlphaScreen assay relative to control; format: cell-based; conditions: THP-1
# Procedure, shortened: (§3)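 THP-1 cells grown in RPMI 1640 with 10% FBS and 0.05 mM 2-mercaptoethanol; 3000 cells per well. Compound given in 3% DMSO for 1 h, then LPS added (1 μg/mL final) and cells incubated overnight at 37 °C. TNFα detected by AlphaScreen using anti-TNFα acceptor beads and streptavidin donor beads, each step 1 h in the dark at RT.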
# [14] = biological target: T3, Disintegrin and metalloproteinase domain-containing protein 17; experiment: Inhibition of ADAM17 in human THP1 cells assessed as inhibition of LPS-stimulated TNFalpha cleavage after 1 hr by AlphaScreen assay; format: cell-based, THP-1; procedure, shortened: as §3
# [15] = biological target: T3, Disintegrin and metalloproteinase domain-containing protein 17; experiment: Inhibition of ADAM17 in human HT1080 cells assessed as inhibition of PMA-stimulated PTK7 L622D mutant shedding at 25 to 100 uM after 16 hrs by Western blot analysis; format: cell-based; conditions: HT-1080
# Procedure, shortened: (§4)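 PTK7 shedding tested at 25, 50 and 100 μM in PMA-stimulated cells. HT1080 fibrosarcoma cells carried the L622D PTK7 mutant uncleavable by MT1-MMP; SW480 colorectal cells expressed wild-type PTK7 endogenously. Soluble PTK7 was detected.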
# [16] = biological target: T3, Disintegrin and metalloproteinase domain-containing protein 17; experiment: Inhibition of ADAM17 in human SW480 cells assessed as inhibition of PMA-stimulated wild type PTK7 shedding at 25 to 100 uM after 16 hrs by Western blot analysis; format: cell-based; procedure, shortened: as §4
# [17] = biological target: T3, Disintegrin and metalloproteinase domain-containing protein 17; experiment: Inhibition of ADAM17 in human A549 cells assessed as inhibition of PMA-stimulated heregulin shedding at 40 uM incubated for 1 hr followed by PMA stimulation measured after 1 hr; format: cell-based
# Procedure, shortened: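 Heregulin shedding in A549 cells, with all compounds tested at 40 μM.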
# [18] = biological target: T3, Disintegrin and metalloproteinase domain-containing protein 17; experiment: Inhibition of ADAM17 in human A549 cells assessed as effect on PMA-stimulated TGFalpha shedding up to 100 uM preincubated for 1 hr followed by PMA stimulation measured after 1 hr by ELISA; format: cell-based
# Procedure, shortened: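 TGFα shedding from PMA-treated A549 cells tested up to 100 μM. Marimastat at 10 μM served as control, with a non-PMA-treated control included; soluble TGFα measured in the supernatant.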
# [19] = biological target: T3, Disintegrin and metalloproteinase domain-containing protein 17; experiment: Inhibition of ADAM17 in human EAhy926 cells assessed as inhibition of neprilysin shedding at 15 uM relative to control; format: cell-based
# [20] = biological target: T1, Disintegrin and metalloproteinase domain-containing protein 10 (Homo sapiens); conditions: A549, 10 uM
structure (smiles),measurement,setting,value
CCC[C@H]1CNC(=O)C(=O)N1C[C@@H]1CCCN1C[C@@H](CC1CCCCC1)N1C[C@H](Cc2ccccc2)N(CCc2ccccc2)C(=O)C1=O,inhibition,[1],0%
same,IC50,[2],> 100 µM
same,IC50,[3],4.3 µM
same,IC50,[4],> 100 µM
same,IC50,Neutrophil collagenase [5],> 100 µM
same,IC50,[6],> 100 µM
same,IC50,[7],> 100 µM
same,inhibition,[8],0%
same,inhibition,Neutrophil collagenase [9],0%
same,inhibition,[10],0%
same,inhibition,[11],100%
same,Activity,[12],Non-toxic
same,Activity,A549,Non-toxic
same,inhibition,[13],60%
same,IC50,[14],28 µM
same,inhibition,[15],0%
same,inhibition,[16],0%
same,inhibition,[17],28%
same,inhibition,[18],0%
same,inhibition,[19],38%
CNC(=O)[C@@H](NC(=O)[C@H](CC(C)C)[C@H](O)C(=O)NO)C(C)(C)C,inhibition,[20],Active
